Laboratory results taken from ChEMBL document CHEMBL2407076, “cis-Restricted 3-aminopyrazole analogues of combretastatins: synthesis from plant polyalkoxybenzenes and biological evaluation in the cytotoxicity and phenotypic sea urchin embryo assays” (2013).
Activity calls are given as the source filed them.

Columns and labels:
Paracentrotus lividus [1] = experiment: Microtubule destabilizing activity in sea urchin embryo assessed as embryo spinning compound treated just after hatching at 8 to 10 hrs post fertilization and measured after 15 mins to 20 hrs of treatment
Paracentrotus lividus [2] = experiment: Antiproliferative activity against sea urchin embryo assessed as cleavage alteration compound treated at 45 to 55 mins prior to first mitotic cycle completion and measured at 2.5 to 5.5 hrs post fertilization; type: functional
Method in brief: (§1)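 Fertilized eggs were treated 8−20 min after fertilization. The embryos were held at room temperature in filtered seawater as a monolayer of up to 2000 embryos/mL. Compounds were given as 2-fold decreasing concentrations from a 10 mM DMSO stock diluted 10-fold in 95% EtOH, with DMSO ≤0.05% and EtOH ≤1%. Embryos were scored by light microscopy. The value is the effective threshold concentration, measured in duplicate.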

[3] = Growth inhibition of human NCI60 cells at 10 uM after 48 hrs by SRB assay; type: functional; settings: NCI60, 48 h, read-out: GI
Method in brief: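 Tested in the NCI60 single-dose screen at 10 μM. The value is the mean percent inhibition of cell growth across the panel.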

NCI-H522 = experiment: Growth inhibition of human NCI-H522 cells after 48 hrs by SRB assay; type: functional; settings: NCI-H522, 48 h
Method in brief: (§2)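 Tested in the NCI60 anticancer drug screen. GI50 is the concentration giving 50% cell growth inhibition. For the panel-wide line, the value is the mean GI50 across the panel.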

OVCAR-8 = experiment: Growth inhibition of human OVCAR8 cells after 48 hrs by SRB assay; type: functional, cell-based
Method in brief: as §2

Paracentrotus lividus [4] = experiment: Antiproliferative activity against sea urchin embryo assessed as cleavage arrest compound treated at 45 to 55 mins prior to first mitotic cycle completion and measured at 2.5 to 5.5 hrs post fertilization; type: functional
Method in brief: as §1

MDA-MB-435 = experiment: Growth inhibition of human MDA-MB-435 cells after 48 hrs by SRB assay; type: functional; settings: MDA-MB-435, 48 h
Method in brief: as §2

[5] = Growth inhibition of human NCI60 cells after 48 hrs by SRB assay; type: functional; settings: NCI60, 48 h
Method in brief: as §2

NCI/ADR-RES = experiment: Growth inhibition of human NCI/ADR-RES cells after 48 hrs by SRB assay; type: functional, cell-based
Method in brief: as §2

K562 = experiment: Growth inhibition of human K562 cells after 48 hrs by SRB assay; type: functional; settings: K562, 48 h
Method in brief: as §2

SR = experiment: Growth inhibition of human SR cells after 48 hrs by SRB assay; type: functional
Method in brief: as §2

SW-620 = experiment: Growth inhibition of human SW620 cells after 48 hrs by SRB assay; type: functional; settings: SW-620, 48 h
Method in brief: as §2

HL-60(TB) = experiment: Growth inhibition of human HL-60(TB) cells after 48 hrs by SRB assay; type: functional; settings: HL-60, 48 h
Method in brief: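 Tested in the NCI60 anticancer drug screen. HL-60(TB) is one of the leukemia lines in the panel. Value reported as GI50, the concentration needed for 50% inhibition of cell growth.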

KM12 = experiment: Growth inhibition of human KM12 cells after 48 hrs by SRB assay; type: functional; settings: KM12, 48 h
Method in brief: as §2

OVCAR-3 = experiment: Growth inhibition of human OVCAR3 cells after 48 hrs by SRB assay; type: functional; settings: OVCAR-3, 48 h
Method in brief: as §2

| Compound | EC (Paracentrotus lividus [1]) | EC (Paracentrotus lividus [2]) | inhibition of growth at 10 µM [3] | GI50 (NCI-H522) | growth inhibition (GI) (OVCAR-8) | EC (Paracentrotus lividus [4]) | GI50 (MDA-MB-435) | GI50 [5] | growth inhibition (GI) (NCI/ADR-RES) | GI50 (K562) | GI50 (SR) | GI50 (SW-620) | GI50 (HL-60(TB)) | GI50 (KM12) | GI50 (OVCAR-3) |
| --- | --- | --- | --- | --- | --- | --- | --- | --- | --- | --- | --- | --- | --- | --- | --- |
| COc1ccc(-c2[nH]nc(N)c2-c2cc(OC)c(OC)c(OC)c2)cc1 | 1 µM | 0.01 µM | 89.2% | < 10 nM | Active | 0.05 µM | < 10 nM | 46 nM | Active |  |  |  |  |  |  |
| COc1ccc(-c2[nH]nc(N)c2-c2cc(OC)c3c(c2OC)OCO3)cc1 | >4 µM | >4 µM |  |  |  | >4 µM |  |  |  |  |  |  |  |  |  |
| COc1ccc(-c2c(N)n[nH]c2-c2cc(OC)c3c(c2OC)OCO3)cc1 | >4 µM | 4 µM |  |  |  | >4 µM |  |  |  |  |  |  |  |  |  |
| COc1ccc(-c2c(N)n[nH]c2-c2cc(OC)c3c(c2)OCO3)cc1 | >5 µM | 1 µM | 18.1% |  |  | >4 µM |  |  |  |  |  |  |  |  |  |
| COc1ccc(-c2[nH]nc(N)c2-c2cc3c(c(OC)c2OC)OCO3)cc1 | >4 µM | >4 µM |  |  |  | >4 µM |  |  |  |  |  |  |  |  |  |
| COc1ccc(-c2c(N)n[nH]c2-c2cc3c(c(OC)c2OC)OCO3)cc1 | >4 µM | >4 µM | 3.38% |  |  | >4 µM |  |  |  |  |  |  |  |  |  |
| COc1ccc(-c2[nH]nc(N)c2-c2cc(OC)c3c(c2)OCO3)cc1 | >10 µM | 0.2 µM | 46% |  | Active | >4 µM |  | 4370 nM | Active |  |  |  |  |  |  |
| COc1ccc(-c2c(N)n[nH]c2-c2cc(OC)c3c(c2)OCCO3)cc1 | >5 µM | 1 µM | 32% |  |  | >4 µM |  |  |  |  |  |  |  |  |  |
| COc1ccc(-c2c(N)n[nH]c2-c2cc(OC)c(OC)c(OC)c2)cc1 | >10 µM | 0.1 µM | 75.8% |  | Active | 1 µM |  | 302 nM | Active | < 100 nM | < 100 nM | < 100 nM | < 100 nM | < 100 nM | < 100 nM |
